# Laboratory results taken from ChEMBL document CHEMBL3399974, “Discovery and SAR of novel series of imidazopyrimidinones and dihydroimidazopyrimidinones as positive allosteric modulators of the metabotropic glutamate receptor 5 (mGlu5)” (Bioorg Med Chem Lett, 2015).
# Calls of active or inactive are those of the source. The calls are words filed in the database; no cut-off is given here.
# Experiments:
# [1] = target: T1, Metabotropic glutamate receptor 5 (Rattus norvegicus, UniProt P31424); experiment: Positive allosteric modulation at rat mGluR5 expressed in HEK293 cells by calcium mobilization assay; type: functional, cell-based
# Method in brief: (§1)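 HEK293 cells stably expressing rat mGlu5 were run in a 'triple add' calcium mobilization assay that detects agonism, PAM and NAM activity together. Response amplitude was expressed as % of the maximal response to 100 µM glutamate. Values are the mean of three or more independent determinations.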
# [2] = target: Metabotropic glutamate receptor 5 (Rattus norvegicus) (UniProt P31424); experiment: Positive allosteric modulation at rat mGluR5 expressed in HEK293 cells assessed as amplitude of response at 30 uM by calcium mobilization assay relative to glutamate; type: functional, cell-based
# Method in brief: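 HEK293 cells stably expressing rat mGlu5 were used in a calcium mobilization assay. Test compound was given at 30 µM, and response amplitude is expressed as percent of the maximal response to 100 µM glutamate. Values are the average of three or more independent determinations.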
# [3] = Drug metabolism in human liver microsomes assessed as compound metabolized at 1 uM after 15 mins; type: ADME; details: read-out: Drug metabolism
# Method in brief: (§2)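 Test compound at 1 µM was incubated for 15 min with liver microsomes (human for HLM, rat for RLM). Read-out was % of compound metabolized.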
# [4] = Drug metabolism in rat liver microsomes assessed as compound metabolized at 1 uM after 15 mins; type: ADME; details: read-out: Drug metabolism; method in brief: as §2
# [5] = Plasma protein binding in human; type: ADME, cell-free
# [6] = Plasma protein binding in rat; type: ADME, cell-free
# [7] = target: Metabotropic glutamate receptor 3 (Homo sapiens, UniProt Q14832); experiment: Negative allosteric modulation at mGluR3 (unknown origin)
# [8] = target: Metabotropic glutamate receptor 1 (Homo sapiens, UniProt Q13255); experiment: Positive allosteric modulation at mGluR1 (unknown origin)
# [9] = target: Metabotropic glutamate receptor 2 (Homo sapiens, UniProt Q14416); experiment: Positive allosteric modulation at mGluR2 (unknown origin)
# [10] = target: Metabotropic glutamate receptor 4 (Homo sapiens, UniProt Q14833); experiment: Positive allosteric modulation at mGluR4 (unknown origin)
# [11] = target: Metabotropic glutamate receptor 6 (Homo sapiens, UniProt O15303); experiment: Positive allosteric modulation at mGluR6 (unknown origin)
# [12] = target: Metabotropic glutamate receptor 7 (Homo sapiens, UniProt Q14831); experiment: Positive allosteric modulation at mGluR7 (unknown origin)
# [13] = target: Metabotropic glutamate receptor 8 (Homo sapiens, UniProt O00222); experiment: Positive allosteric modulation at mGluR8 (unknown origin)
# Cytochrome P450 2C9 = Cytochrome P450 2C9 (Homo sapiens, UniProt P11712); experiment: Inhibition of human CYP2C9; type: ADME
# Method in brief: (§3)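 Cocktail assay in human liver microsomes using known probe substrates for the major CYP isoforms (2C9, 2D6, 3A4, 1A2). IC50 was determined for each isoform.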
# Cytochrome P450 2D6 = Cytochrome P450 2D6 (Homo sapiens, UniProt P10635); experiment: Inhibition of human CYP2D6; type: ADME; method in brief: as §3
# Cytochrome P450 3A4 = Cytochrome P450 3A4 (Homo sapiens, UniProt P08684); experiment: Inhibition of human CYP3A4; type: ADME; method in brief: as §3
# Cytochrome P450 1A2 = target: T2, Cytochrome P450 1A2 (Homo sapiens, UniProt P05177); experiment: Inhibition of human CYP1A2; type: ADME
# T2 sequence (P05177 whole entry): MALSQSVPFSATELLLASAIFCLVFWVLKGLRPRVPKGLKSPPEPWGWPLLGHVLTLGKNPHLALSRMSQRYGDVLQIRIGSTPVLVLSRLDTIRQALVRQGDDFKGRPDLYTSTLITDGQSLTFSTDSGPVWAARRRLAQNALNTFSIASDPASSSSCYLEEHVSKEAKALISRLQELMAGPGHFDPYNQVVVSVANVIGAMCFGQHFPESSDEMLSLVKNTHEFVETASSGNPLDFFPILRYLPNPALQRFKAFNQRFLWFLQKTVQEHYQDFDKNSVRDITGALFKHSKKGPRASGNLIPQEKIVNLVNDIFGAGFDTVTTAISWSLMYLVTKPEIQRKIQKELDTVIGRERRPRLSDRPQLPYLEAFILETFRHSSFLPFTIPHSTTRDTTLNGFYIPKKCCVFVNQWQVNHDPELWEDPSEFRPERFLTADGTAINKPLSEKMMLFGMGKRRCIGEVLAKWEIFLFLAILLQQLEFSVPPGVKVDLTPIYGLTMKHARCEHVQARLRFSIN
# Method in brief: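 Cocktail assay in human liver microsomes with known probe substrates for CYP 2C9, 2D6, 3A4 and 1A2; IC50 determined.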
# [14] = Terminal half-life in rat at 1 mg/kg, iv and 10 mg/kg, po; type: ADME, organism-based; details: in vivo, read-out: beta t1/2 (converted)
# Method in brief: (§4)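 Rat PK: compound formulated at 1 mg/mL in 20% HP-β-CD and given at 1 mg/kg IV and 10 mg/kg PO.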
# Rattus norvegicus [15] = experiment: Volume of distribution at steady state in rat at 1 mg/kg, iv and 10 mg/kg, po; type: ADME, organism-based; details: in vivo; method in brief: as §4
# Plasma = experiment: AUC in rat plasma at 1 mg/kg, iv and 10 mg/kg, po; type: ADME, organism-based; details: in vivo
# [16] = Ratio of AUC in brain to plasma of rat at 1 mg/kg, iv and 10 mg/kg, po; type: ADME, organism-based
# [17] = Fraction unbound in rat brain at 1 mg/kg, iv and 10 mg/kg, po; type: ADME, organism-based
# [18] = Cmax in rat brain at 1 mg/kg, iv and 10 mg/kg, po; type: ADME, organism-based
# Rattus norvegicus [19] = experiment: Antipsychotic activity in po dosed rat assessed as reversal of amphetamine-induced hyperlocomotion; type: functional, organism-based
# Method in brief: (§5)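 Rats dosed orally; reversal of amphetamine-induced hyperlocomotion scored as % reversal of amphetamine effect, across an oral dose range up to 100 mg/kg; terminal unbound brain concentrations calculated at the doses tested.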
# Rattus norvegicus [20] = experiment: Antipsychotic activity in rat assessed as reversal of amphetamine-induced hyperlocomotion at 3 mg/kg, po; type: functional, organism-based; design: dose 3 mg/kg; method in brief: as §5
# Rattus norvegicus [21] = experiment: Antipsychotic activity in rat assessed as reversal of amphetamine-induced hyperlocomotion at 56.6 mg/kg, po; type: functional
# Method in brief: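 Rats were dosed orally and scored for reversal of amphetamine-induced hyperlocomotion, a model of antipsychotic activity. Doses tested went up to 100 mg/kg. Terminal unbound brain concentrations were calculated at the tested doses.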
# Rattus norvegicus [22] = experiment: Antipsychotic activity in rat assessed as reversal of amphetamine-induced hyperlocomotion at 100 mg/kg, po; type: functional; method in brief: as §5
# Rattus norvegicus [23] = experiment: Toxicity in rat assessed as pro-convulsive behavior up to 120 mg/kg, po by modified Irwin neurological test battery method; type: organism-based; design: dose 120 mg/kg, route oral; details: in vivo
# [24] = target: Metabotropic glutamate receptor 5 (Homo sapiens) (UniProt P41594); experiment: Agonist activity at mGluR5 (unknown origin) at 30 uM
# Canis familiaris = experiment: Toxicity in dog assessed as dizziness at 0.5 mg/ml, iv; type: organism-based, Canis lupus familiaris; details: in vivo
# [25] = target: T1, Metabotropic glutamate receptor 5; experiment: Negative allosteric modulation at rat mGluR5 expressed in HEK293 cells by calcium mobilization assay; type: functional, cell-based; details: read-out: IC50; method in brief: as §1
# [26] = target: Metabotropic glutamate receptor 5 (Rattus norvegicus) (UniProt P31424); experiment: Negative allosteric modulation at rat mGluR5 expressed in HEK293 cells by calcium mobilization assay relative to glutamate; details: 30 uM
# Chain of Metabotropic glutamate receptor 5 (Rattus norvegicus) (P31424 21-1203 limits assumed): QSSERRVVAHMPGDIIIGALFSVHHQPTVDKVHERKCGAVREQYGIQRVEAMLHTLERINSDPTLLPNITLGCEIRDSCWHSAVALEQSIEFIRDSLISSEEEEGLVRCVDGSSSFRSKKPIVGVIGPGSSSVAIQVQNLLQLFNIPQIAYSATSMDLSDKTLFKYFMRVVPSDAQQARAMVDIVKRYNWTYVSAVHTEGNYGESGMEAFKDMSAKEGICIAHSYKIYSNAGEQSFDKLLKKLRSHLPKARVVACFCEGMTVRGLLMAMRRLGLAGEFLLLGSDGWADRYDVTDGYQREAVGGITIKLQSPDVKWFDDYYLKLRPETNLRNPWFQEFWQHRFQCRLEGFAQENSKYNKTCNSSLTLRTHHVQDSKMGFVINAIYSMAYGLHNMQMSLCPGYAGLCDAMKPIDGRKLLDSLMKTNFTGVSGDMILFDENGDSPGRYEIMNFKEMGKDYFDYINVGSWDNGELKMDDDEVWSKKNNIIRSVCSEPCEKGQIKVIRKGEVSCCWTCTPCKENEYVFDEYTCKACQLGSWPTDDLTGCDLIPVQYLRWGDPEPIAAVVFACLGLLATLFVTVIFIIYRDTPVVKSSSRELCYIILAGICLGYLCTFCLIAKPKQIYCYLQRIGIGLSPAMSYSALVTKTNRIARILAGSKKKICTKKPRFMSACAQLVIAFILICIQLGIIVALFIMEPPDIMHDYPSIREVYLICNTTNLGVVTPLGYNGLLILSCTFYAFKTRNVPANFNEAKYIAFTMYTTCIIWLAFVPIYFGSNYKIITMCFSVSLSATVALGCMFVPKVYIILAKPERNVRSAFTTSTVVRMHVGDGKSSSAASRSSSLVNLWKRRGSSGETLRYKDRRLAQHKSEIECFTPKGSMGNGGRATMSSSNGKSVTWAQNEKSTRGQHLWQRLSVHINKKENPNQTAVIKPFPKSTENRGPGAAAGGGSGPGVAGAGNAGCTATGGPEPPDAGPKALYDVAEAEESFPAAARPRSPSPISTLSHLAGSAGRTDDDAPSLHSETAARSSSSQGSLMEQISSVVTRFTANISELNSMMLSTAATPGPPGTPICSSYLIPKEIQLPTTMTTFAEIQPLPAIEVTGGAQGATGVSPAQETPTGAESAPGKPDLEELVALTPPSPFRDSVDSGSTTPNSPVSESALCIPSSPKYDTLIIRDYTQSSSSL
# T1 sequence (P31424 whole entry): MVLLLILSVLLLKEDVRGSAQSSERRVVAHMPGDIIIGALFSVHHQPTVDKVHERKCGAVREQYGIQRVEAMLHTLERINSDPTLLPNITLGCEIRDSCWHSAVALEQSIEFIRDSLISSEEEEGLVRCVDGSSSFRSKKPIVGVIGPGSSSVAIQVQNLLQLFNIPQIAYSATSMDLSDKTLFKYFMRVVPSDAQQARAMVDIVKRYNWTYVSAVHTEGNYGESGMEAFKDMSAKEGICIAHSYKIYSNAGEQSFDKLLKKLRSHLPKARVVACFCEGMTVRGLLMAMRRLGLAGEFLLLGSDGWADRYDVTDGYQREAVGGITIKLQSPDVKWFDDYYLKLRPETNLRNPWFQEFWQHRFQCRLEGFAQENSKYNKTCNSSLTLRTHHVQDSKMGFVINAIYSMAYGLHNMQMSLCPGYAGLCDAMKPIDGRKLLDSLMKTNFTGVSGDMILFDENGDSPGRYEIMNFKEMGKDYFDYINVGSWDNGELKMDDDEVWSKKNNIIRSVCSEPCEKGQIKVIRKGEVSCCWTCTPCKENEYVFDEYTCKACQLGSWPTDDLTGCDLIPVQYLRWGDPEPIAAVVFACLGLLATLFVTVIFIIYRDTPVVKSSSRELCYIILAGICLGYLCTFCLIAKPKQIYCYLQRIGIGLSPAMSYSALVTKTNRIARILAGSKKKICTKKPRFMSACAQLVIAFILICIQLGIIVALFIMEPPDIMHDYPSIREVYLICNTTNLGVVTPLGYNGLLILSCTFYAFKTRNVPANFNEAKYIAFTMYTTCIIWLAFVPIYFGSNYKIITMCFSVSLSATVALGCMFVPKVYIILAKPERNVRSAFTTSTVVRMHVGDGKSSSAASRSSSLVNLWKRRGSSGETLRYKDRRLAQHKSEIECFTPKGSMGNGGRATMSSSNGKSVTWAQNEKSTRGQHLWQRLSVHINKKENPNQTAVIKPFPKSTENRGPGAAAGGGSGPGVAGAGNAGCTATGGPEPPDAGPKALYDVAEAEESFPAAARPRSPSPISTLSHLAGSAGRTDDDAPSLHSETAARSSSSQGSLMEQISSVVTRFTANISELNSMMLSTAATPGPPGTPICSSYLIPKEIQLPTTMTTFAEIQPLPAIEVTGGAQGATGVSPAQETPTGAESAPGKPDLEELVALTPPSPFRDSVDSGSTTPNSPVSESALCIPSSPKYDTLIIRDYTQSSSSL
# Chain of Metabotropic glutamate receptor 4 (Q14833 whole entry): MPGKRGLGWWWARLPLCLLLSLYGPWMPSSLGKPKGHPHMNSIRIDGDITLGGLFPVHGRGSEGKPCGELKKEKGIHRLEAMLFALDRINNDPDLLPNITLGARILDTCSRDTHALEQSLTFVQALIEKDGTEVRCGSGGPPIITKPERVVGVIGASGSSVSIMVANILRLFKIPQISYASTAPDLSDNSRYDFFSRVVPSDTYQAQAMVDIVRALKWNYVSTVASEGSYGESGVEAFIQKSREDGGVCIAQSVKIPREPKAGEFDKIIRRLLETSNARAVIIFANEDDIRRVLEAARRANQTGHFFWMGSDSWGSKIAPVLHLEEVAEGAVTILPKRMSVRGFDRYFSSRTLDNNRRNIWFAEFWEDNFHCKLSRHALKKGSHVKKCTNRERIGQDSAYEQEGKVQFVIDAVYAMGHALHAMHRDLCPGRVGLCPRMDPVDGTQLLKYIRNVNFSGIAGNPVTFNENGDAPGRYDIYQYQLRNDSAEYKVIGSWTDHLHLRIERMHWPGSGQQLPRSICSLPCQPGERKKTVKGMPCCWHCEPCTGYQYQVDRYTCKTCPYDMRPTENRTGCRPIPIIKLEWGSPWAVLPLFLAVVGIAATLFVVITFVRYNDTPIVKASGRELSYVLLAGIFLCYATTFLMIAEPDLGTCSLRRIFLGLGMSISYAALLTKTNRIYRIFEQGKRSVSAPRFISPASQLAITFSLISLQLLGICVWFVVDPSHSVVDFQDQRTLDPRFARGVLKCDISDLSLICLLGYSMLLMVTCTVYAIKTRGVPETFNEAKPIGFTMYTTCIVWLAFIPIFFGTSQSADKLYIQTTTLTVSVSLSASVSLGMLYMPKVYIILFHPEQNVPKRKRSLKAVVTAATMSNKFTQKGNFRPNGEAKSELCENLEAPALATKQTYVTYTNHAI
# Chain of Metabotropic glutamate receptor 2 (Q14416 whole entry): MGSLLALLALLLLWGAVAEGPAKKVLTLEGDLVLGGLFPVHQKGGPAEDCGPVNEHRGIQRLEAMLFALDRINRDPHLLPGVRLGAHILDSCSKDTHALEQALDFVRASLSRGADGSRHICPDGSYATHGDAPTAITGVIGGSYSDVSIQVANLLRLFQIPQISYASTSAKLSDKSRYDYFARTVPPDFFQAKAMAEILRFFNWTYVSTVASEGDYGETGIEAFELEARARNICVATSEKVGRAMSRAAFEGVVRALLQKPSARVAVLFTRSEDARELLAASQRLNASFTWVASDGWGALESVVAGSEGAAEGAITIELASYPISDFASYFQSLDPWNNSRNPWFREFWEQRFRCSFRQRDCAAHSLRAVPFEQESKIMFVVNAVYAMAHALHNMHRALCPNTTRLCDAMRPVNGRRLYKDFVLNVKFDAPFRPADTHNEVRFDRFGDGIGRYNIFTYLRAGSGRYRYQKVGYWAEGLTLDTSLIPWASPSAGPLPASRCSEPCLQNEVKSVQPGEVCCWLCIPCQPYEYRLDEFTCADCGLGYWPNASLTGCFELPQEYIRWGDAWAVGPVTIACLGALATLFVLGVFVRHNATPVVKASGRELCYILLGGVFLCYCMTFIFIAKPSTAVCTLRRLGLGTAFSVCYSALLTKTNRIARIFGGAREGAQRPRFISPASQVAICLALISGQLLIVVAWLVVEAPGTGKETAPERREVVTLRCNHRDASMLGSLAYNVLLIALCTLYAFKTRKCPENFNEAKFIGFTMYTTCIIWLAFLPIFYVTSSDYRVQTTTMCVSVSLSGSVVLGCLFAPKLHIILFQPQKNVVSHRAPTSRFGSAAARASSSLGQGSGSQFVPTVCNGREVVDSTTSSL
# Chain of Metabotropic glutamate receptor 3 (Q14832 whole entry): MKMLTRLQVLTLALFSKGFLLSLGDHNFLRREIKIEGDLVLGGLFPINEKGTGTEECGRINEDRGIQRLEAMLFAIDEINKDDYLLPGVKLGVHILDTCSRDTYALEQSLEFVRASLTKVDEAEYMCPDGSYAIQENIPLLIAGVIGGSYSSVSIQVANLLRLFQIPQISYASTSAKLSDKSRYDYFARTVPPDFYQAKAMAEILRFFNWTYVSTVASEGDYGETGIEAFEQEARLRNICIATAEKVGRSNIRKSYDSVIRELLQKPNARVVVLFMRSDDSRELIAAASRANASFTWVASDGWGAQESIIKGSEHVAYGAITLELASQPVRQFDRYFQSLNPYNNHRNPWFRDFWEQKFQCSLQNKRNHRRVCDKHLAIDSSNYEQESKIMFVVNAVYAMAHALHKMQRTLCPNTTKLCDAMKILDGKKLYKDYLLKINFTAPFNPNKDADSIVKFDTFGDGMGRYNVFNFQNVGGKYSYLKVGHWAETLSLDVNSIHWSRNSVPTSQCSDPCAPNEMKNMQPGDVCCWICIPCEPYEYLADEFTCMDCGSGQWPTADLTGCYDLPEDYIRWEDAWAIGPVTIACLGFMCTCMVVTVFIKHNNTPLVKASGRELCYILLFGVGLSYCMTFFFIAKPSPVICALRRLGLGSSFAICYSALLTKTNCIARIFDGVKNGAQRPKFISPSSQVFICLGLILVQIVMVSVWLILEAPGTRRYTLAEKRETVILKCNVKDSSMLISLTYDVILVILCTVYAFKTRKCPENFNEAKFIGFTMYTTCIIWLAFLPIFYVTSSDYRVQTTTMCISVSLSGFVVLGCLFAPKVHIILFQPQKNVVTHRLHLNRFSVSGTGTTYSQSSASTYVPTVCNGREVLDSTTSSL
compound,measurement,setting,value
CN(C)c1cccc(-n2ccc3nc(COc4ccccc4)cn3c2=O)n1,EC50,[1],284 nM
same,Emax,[2],87%
same,"metabolised at 0.25 h, 1 µM",[3],66%
same,"metabolised at 0.25 h, 1 µM",[4],90%
O=c1n(-c2ccc(F)cc2)ccc2nc(COc3ccc(F)cc3)cn12,EC50,[1],375 nM
same,Emax,[2],85%
same,"metabolised at 0.25 h, 1 µM",[3],11%
same,"metabolised at 0.25 h, 1 µM",[4],29%
O=c1n(-c2ccc(F)cc2)ccc2nc(COc3ccccc3)cn12,EC50,[1],310 nM
same,Emax,[2],83%
same,"metabolised at 0.25 h, 1 µM",[3],14%
same,"metabolised at 0.25 h, 1 µM",[4],27%
same,PPB,[5],96.4%
same,PPB,[6],93.1%
same,IC50,[7],630 nM
same,EC50,[8],> 10000 nM
same,EC50,[9],> 10000 nM
same,EC50,[10],> 10000 nM
same,EC50,[11],> 10000 nM
same,EC50,[12],> 10000 nM
same,EC50,[13],> 10000 nM
O=C1N(c2ccc(F)cc2)CCc2nc(COc3ccccc3)cn21,EC50,[1],86 nM
same,Emax,[2],70%
same,"metabolised at 0.25 h, 1 µM",[3],18%
same,"metabolised at 0.25 h, 1 µM",[4],19%
same,PPB,[5],90.3%
same,PPB,[6],88.1%
same,IC50,Cytochrome P450 2C9,> 20000 nM
same,IC50,Cytochrome P450 2D6,> 20000 nM
same,IC50,Cytochrome P450 3A4,> 20000 nM
same,IC50,Cytochrome P450 1A2,> 20000 nM
same,IC50,[7],290 nM
same,EC50,[8],> 10000 nM
same,EC50,[9],> 10000 nM
same,EC50,[10],> 10000 nM
same,EC50,[11],> 10000 nM
same,EC50,[12],> 10000 nM
same,EC50,[13],> 10000 nM
same,half-life,[14],55.8 min
same,Vdss,Rattus norvegicus [15],1.4 L/kg
same,AUC,Plasma,7.2 µM·h
same,Kp,[16],1.8
same,fraction unbound,[17],0.062
same,Cmax,[18],6.05 µM
same,Activity,Rattus norvegicus [19],Dose-dependent effect
same,Activity,Rattus norvegicus [20],Active
same,Activity,Rattus norvegicus [21],50%
same,Activity,Rattus norvegicus [22],50%
same,Activity,Rattus norvegicus [23],Toxic
same,Activity,[24],inactive
same,Activity,Canis familiaris,Toxic
Cc1cc(-n2ccc3nc(COc4ccccc4)cn3c2=O)ncc1F,EC50,[1],435 nM
same,Emax,[2],77%
same,"metabolised at 0.25 h, 1 µM",[3],17%
same,"metabolised at 0.25 h, 1 µM",[4],49%
Cc1cn(-c2ccc(F)cc2)c(=O)n2cc(COc3ccccc3)nc12,"metabolised at 0.25 h, 1 µM",[3],36%
same,"metabolised at 0.25 h, 1 µM",[4],71%
same,IC50,[25],1000 nM
same,IC50,[26],16 nM
O=C1N(c2ccc(F)cc2)CCc2nc(COc3ccc(F)cc3)cn21,EC50,[1],197 nM
same,Emax,[2],88%
same,"metabolised at 0.25 h, 1 µM",[3],3%
same,"metabolised at 0.25 h, 1 µM",[4],11%
O=c1n(-c2ccc(F)cn2)ccc2nc(COc3ccccc3)cn12,EC50,[1],587 nM
same,Emax,[2],87%
Cc1cc2nc(COc3ccccc3)cn2c(=O)n1-c1ccc(F)cc1,EC50,[1],2070 nM
same,Emax,[2],60%
O=c1n(CC2CC2)ccc2nc(COc3ccccc3)cn12,EC50,[1],1120 nM
same,Emax,[2],47%
Cc1cc(N2CCc3nc(COc4ccccc4)cn3C2=O)ccc1F,EC50,[1],130 nM
same,Emax,[2],91%
same,"metabolised at 0.25 h, 1 µM",[3],10%
same,"metabolised at 0.25 h, 1 µM",[4],37%
O=c1n(-c2ccc(F)cc2)ccc2nc(COc3ccccc3)c(Cl)n12,"metabolised at 0.25 h, 1 µM",[3],6%
same,"metabolised at 0.25 h, 1 µM",[4],73%
same,IC50,[25],218 nM
same,IC50,[26],5 nM
O=C1N(c2ccc(F)cc2)CCc2nc(COc3cccc(F)c3)cn21,EC50,[1],69 nM
same,Emax,[2],72%
same,"metabolised at 0.25 h, 1 µM",[3],0%
same,"metabolised at 0.25 h, 1 µM",[4],29%
O=C1N(c2cccc(F)c2)CCc2nc(COc3ccccc3)cn21,EC50,[1],218 nM
same,Emax,[2],82%
same,"metabolised at 0.25 h, 1 µM",[3],20%
same,"metabolised at 0.25 h, 1 µM",[4],78%
O=c1n(-c2ccc(F)c(F)c2)ccc2nc(COc3ccccc3)cn12,EC50,[1],230 nM
same,Emax,[2],93%
O=c1n(Cc2ccccc2)ccc2nc(COc3ccccc3)cn12,EC50,[1],1590 nM
same,Emax,[2],93%
Cc1cccc(OCc2cn3c(=O)n(-c4ccc(F)cc4)ccc3n2)c1,EC50,[1],344 nM
same,Emax,[2],30%
